INS promoter inh: TRM-6 insulin promoter activity inhibition. TRM-6 cells (human fetal islet line), insulin promoter-eGFP reporter, imaging; reporter expression induced with tamoxifen. hit rate 0.9% among 130,000. inhibition, % at 2 µM;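 active means inhibition above the mean plus 3 SD, with well images judged a real hit on visual review, cut at about 60% in these data, passing the limit was not always enough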
NPY Y1 blocker: antagonists of human neuropeptide Y receptor Y1; AID 1040; hit rate 1% among 200,000; inhibition, % at 3.6 µM; P25929; HEK293-CNG Y1 cells, membrane potential fluorescence; NPY at EC95, then isoproterenol;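 active means inhibition above the campaign mean inhibition of all tested compounds plus 3 SD, cut at about 20% in these data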;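 further: 0% = DMSO wells given NPY plus isoproterenol and 100% = isoproterenol alone without NPY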
Target sequence (P25929 whole entry, looked up): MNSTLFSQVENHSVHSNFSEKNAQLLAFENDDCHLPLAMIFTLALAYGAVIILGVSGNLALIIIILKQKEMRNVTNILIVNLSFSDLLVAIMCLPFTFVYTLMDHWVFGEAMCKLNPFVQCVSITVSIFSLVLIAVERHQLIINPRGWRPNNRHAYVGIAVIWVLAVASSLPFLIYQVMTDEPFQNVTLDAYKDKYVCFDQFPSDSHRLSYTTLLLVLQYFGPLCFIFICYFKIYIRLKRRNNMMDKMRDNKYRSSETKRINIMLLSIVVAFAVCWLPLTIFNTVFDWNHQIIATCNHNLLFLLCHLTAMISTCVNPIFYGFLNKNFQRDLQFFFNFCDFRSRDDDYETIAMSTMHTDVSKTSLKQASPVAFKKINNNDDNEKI
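Assay system: HEK293 cells with Y1 receptor plus CNG channel | Probe or stimulus: NPY (25 nM), isoproterenol (1 µM), Ro 20-1724 (25 µM) | Timing: Compound incubation 1 h at room temperature, readout 45 min post-stimulation | Measured by: Membrane-potential fluorescent dye readout | Benchmarks: High control isoproterenol alone, low control NPY with isoproterenol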
NPY-Y2 antag: antagonists of human neuropeptide Y receptor Y2; NPY-Y2 expressing cells, antagonist mode; inhibition, % at 2.7 µM; hit rate 0.99% among 140,000; AID 793; in the data active means inhibition above about 17%;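 further: 0% = vehicle with agonist challenge and 100% = reference antagonist with challenge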
RAM inhibit: blocks the yeast RAM network; S. cerevisiae dse1pr::URA3 reporter, 5-FOA growth OD615, 2 d; analog-sensitive cbk1-as2 kinase mutant strain; inhibition, % at 50 µM; hit rate 1.8% among 190,000; AID 868;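 active means inhibition above a set limit, 3 SD over mean compound inhibition, cut at about 8.4% in these data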;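 further: 0% = DMSO-only wells with no growth and 100% = 10 µM 1-NA-PP1 full growth; inhibition rescues growth on 5-FOA so higher OD means more RAM inhibition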
NPY-Y2 PAM-ag: potentiates or activates human NPY-Y2 receptor; P49146; cells expressing NPY-Y2, potentiator/agonist read-out; activation, % at 3.6 µM; hit rate 0.45% among 220,000; AID 1359; in the data active means activation above about 27%;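 further: cells stimulated with NPY near EC25 plus isoproterenol at EC100; 0% = vehicle plus submaximal agonist and 100% = vehicle plus saturating agonist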
NPY1 pot ag: potentiators or agonists of human neuropeptide Y receptor Y1 | P25929 | NPY-Y1 expressing cells, potentiator/agonist activation | hit rate 0.37% among 220,000 | activation, % at 3.6 µM; in the data active means activation above about 33%, passing the limit was not always enough;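 further: cells stimulated with NPY at EC10 then isoproterenol at EC100; 0% = low agonist plus stimulus and 100% = saturating agonist plus stimulus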
NPY-Y1 antag ct: human NPY-Y1 antagonism in NPY-Y2 counter-screen; cell-based NPY-Y1 antagonism counterscreen; shares compounds with NPY-Y2 antag; inhibition, % at 3.6 µM; hit rate 19% among 710; in the data active means inhibition above about 20%;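 further: cells challenged with NPY then isoproterenol with cAMP sensed through a CNG channel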
NPY2 antag conf: human NPY-Y2 antagonism, confirmation; hit rate 32% among 710; shares compounds with NPY-Y2 antag; HEK293 NPY-Y2 CNG channel, membrane potential fluorescence; AID 1257; inhibition, % at 2.8 µM;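 active means mean inhibition of triplicate wells above the hit cutoff set in the primary screen, cut at about 17% in these data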;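 further: 0% = DMSO with NPY challenge and 100% = BIIE0246 high control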
RAM efflux-def: RAM network inhibitors in efflux-deficient yeast | 1,200 tested, under 10 active | shares compounds with RAM inhibit | AID 1305 | S. cerevisiae efflux-deficient reporter strain, 5-FOA growth OD615, 2 days | max inhibition, %; call rule not given here;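 further: plate controls were vehicle for no effect and reference inhibitor for full effect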
The depositor's hits bear a star; / = not tested or not shown. A selection: hits, their analogues and other compounds. The true share with any hit is near 3.8%.

SMILES	INS promoter inh	NPY Y1 blocker	NPY-Y2 antag	RAM inhibit	NPY-Y2 PAM-ag	NPY1 pot ag	others
COc1ccc(N2C(=O)/C(=C/C=C/c3ccccc3[N+](=O)[O-])C(=O)NC2=S)cc1	0	1	/	17*	-23	2	RAM efflux-def=2
O=C1NC(=S)NC(=O)C1=Cc1cccn1-c1ccc(O)cc1	60	2	/	8	-8	-5
COc1ccc([N+](=O)[O-])cc1N=Cc1c(O)n(CCc2ccccc2)c(=O)n(C(C)C)c1=O	21	3	0	11*	5	0
O=C(N/N=C/c1c(O)n(CCc2ccccc2)c(=O)[nH]c1=O)c1ccncc1	/	4	1	4	-1	-2
O=P(Nc1cccc(F)c1)(Oc1ccccc1F)Oc1ccccc1F	/	/	/	/	19	34
OC1/C(=C/c2ccc(F)cc2)N2CCC1CC2 (configuration not stated)	0	2	4	0	17	16
CCC[N+]12CCC(CC1)C(=C(c1ccccc1)c1ccccc1)C2	7	12	3	3	2	10
O=C(N/N=C/c1c(O)n(CCc2ccc(F)cc2)c(=O)[nH]c1=O)c1ccncc1	-33	10	/	8.6*	-11	14
CN1C(=O)/C(=C/c2cccn2-c2ccc3ccccc3c2)C(=O)NC1=S	26	1	1	15*	-5	-9	RAM efflux-def=4
COc1ccc(N2C(=O)/C(=C/c3cccs3)C(=O)NC2=S)cc1	/	/	/	/	1	18
O=C(O)c1cccc2c1NC(C(=O)O)C1CC(Sc3ccccc3[N+](=O)[O-])C(Cl)C21 (configuration not stated)	7	7	0	15*	0	-4	RAM efflux-def=7
COc1cccc(NP(=O)(Oc2ccc(Cl)cc2)Oc2ccc(Cl)cc2)c1	-7	2	15	15*	5	17	RAM efflux-def=5
OC(COCc1ccc(Cl)cc1)CN1CC=C(c2ccccc2)CC1 (configuration not stated)	-9	9	19*	0	-9	-19	NPY-Y1 antag ct=8;NPY2 antag conf=11
O=C(COC(=O)c1ccc(O)cc1)Nc1ccc(Cl)cc1C(=O)c1ccccc1	/	17	19*	6	-7	-44	NPY-Y1 antag ct=12;NPY2 antag conf=9
N/C(=N\[N+](=O)[O-])NCCCC(NC(=O)CNC(=O)c1ccccc1)C(=O)O (configuration not stated)	/	11	/	2	3	8
Cc1cccc(NP(=O)(Oc2ccccc2F)Oc2ccccc2F)c1	-31	-2	8	16*	2	0	RAM efflux-def=2
CC(=O)c1ccc2c(c1)C1C(Cl)C(Sc3ccccc3[N+](=O)[O-])CC1C(C(=O)O)N2 (configuration not stated)	-22	-4	1	11*	2	0
CN(C)CC#CCn1c2ccccc2c2ccccc21	/	/	/	/	-39	-22
Cc1ccc(OCC(=O)Nc2ccc(Cl)cc2C(=O)c2ccccc2)cc1	33	-2	1	9.4*	11	-4
CCOP(=O)(OCC)c1ccc(O)cc1	/	0	/	1	-3	-9
COc1ccccc1OP(=O)(Nc1cccnc1)Oc1ccccc1OC	/	1	4	2	-3	-21
CCCCOc1nc2ccccc2c(=O)n1-c1ccccc1	-3	6	17*	-1	-2	-14	NPY-Y1 antag ct=5;NPY2 antag conf=18*
CCCC[N+]12CCC(CC1)C(=C(c1ccccc1)c1ccccc1)C2	/	18	23*	1	-9	-8	NPY-Y1 antag ct=12;NPY2 antag conf=11
O=P(NS(=O)(=O)c1ccc(Cl)cc1)(Oc1ccccc1)Oc1ccccc1	59	11	5	2	-7	-27
COc1nc2ccccc2c(=O)n1-c1ccc(C)cc1	-43	0	2	2	1	-15

High-throughput results deposited in PubChem by several laboratories.
